Most compounds without a hit are left out; they make up all but 3.7% or so of the library.
hERG protect = compounds protecting human hERG from proarrhythmic drug block | activation (rescue from dofetilide block), less the hit threshold, % at 10 µM | CHO-hERG, FluxOR thallium flux, dofetilide IC70 present | Q12809 | AID 1511 | 310,000 compounds, 0.51% hits;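 active = activation above the mean of controls blocked by dofetilide plus 5 SD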;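 note: thallium influx through hERG after potassium depolarization seen as dye fluorescence rise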
KCNK9 block = human KCNK9 channel inhibition | Q9NPC2 | HEK293 KCNK9, FluxOR thallium flux fluorescence; hits give low values | B-score at 10 µM | 310,000 compounds, 1.2% hits | AID 488922;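 active = ratio B-score over 3 SD below the library mean, with starting fluorescence within 5 SD of its mean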;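 note: negative B-score means less thallium flux so channel inhibition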
KCNQ1 inh = human KCNQ1 channel inhibition; CHO-K1 KCNQ1, FluxOR thallium flux fluorescence; hits give high values; 310,000 compounds, 1.3% hits; B-score at 10 µM;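 active = compounds whose thallium flux B-score, printed positive for inhibition, exceeds three library SD while starting fluorescence stays within three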;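 note: channel opened by potassium depolarization with thallium stimulus after 20 min compound exposure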
Kir21 inh = blocks the mouse Kir2.1 inward-rectifier potassium channel. P35561. HEK293-Kir2.1, FluxOR thallium flux fluorescence; hits give low values. B-score at 10 µM. 310,000 compounds, 0.85% hits. AID 1672;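 active = fluorescence ratio B-score at or below minus 3 SD of library scores, with starting-brightness B-score within 2 SD, cut at about -4.2 in these data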;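 note: channel flux triggered by added potassium and thallium sulfate stimulus; B-score of peak minus minimum fluorescence over baseline after thallium stimulus; more negative B-score means stronger Kir2.1 block with less thallium influx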
Target sequence (P35561 whole entry, looked up): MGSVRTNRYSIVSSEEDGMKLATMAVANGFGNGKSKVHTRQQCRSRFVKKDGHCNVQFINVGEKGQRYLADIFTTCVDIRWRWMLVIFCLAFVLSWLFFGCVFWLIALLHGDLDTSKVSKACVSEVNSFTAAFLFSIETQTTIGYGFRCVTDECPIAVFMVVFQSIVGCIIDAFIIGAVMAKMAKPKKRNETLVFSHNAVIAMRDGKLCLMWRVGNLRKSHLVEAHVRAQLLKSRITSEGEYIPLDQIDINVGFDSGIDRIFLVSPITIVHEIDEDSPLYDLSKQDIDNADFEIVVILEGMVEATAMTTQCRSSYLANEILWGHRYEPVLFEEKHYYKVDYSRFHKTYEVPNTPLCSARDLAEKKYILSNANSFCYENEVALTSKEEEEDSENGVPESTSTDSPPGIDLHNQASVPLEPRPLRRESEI
KCNK3 inh = human KCNK3 channel inhibition, primary screen | O14649 | CHO-KCNK3 thallium flux, FluxOR fluorescence; hits give low values | B-score at 10 µM | 340,000 compounds, 0.84% hits | AID 602410;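 active = B-score under library mean minus 4 SD, starting fluorescence ratio at most library mean plus 5 SD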;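 note: more negative B-score means stronger inhibition of thallium flux through KCNK3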
KCNQ1 act = potentiates or activates the human KCNQ1 potassium channel. P51787. CHO-K1 KCNQ1, thallium flux FluxOR fluorescence; hits give high values. B-score at 10 µM. 310,000 compounds, 0.35% hits;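 active = fluorescence ratio B-score, a plate-corrected score, at least three library SD, with initial intensity B-score within 5 SD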
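Material: CHO-K1 cells stably expressing KCNQ1. Medium: assay buffer for compound exposure, DMSO matched across wells. Reagent: K+/Tl+ depolarizing stimulus. Compound dosing: single-concentration screen. Times: 37 °C overnight plating, 90-min dark dye load, 20-min compound pretreatment. Technique: FluxOR Tl+ flux fluorescence.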
A number is an active result; ! = not confirmed by another sample.

Results for CN(C)CCCNC(=O)c1cc(Br)ccc1O ?
hERG protect: inactive; KCNK9 block: inactive; KCNQ1 inh: inactive; Kir21 inh: inactive; KCNK3 inh: inactive; KCNQ1 act: inactive

What do the screens show for `CCOc1ccc(CCNc2nc3ccccc3n3cnnc23)cc1OCC`?
hERG protect: inactive; KCNK9 block: inactive; KCNQ1 inh: inactive; Kir21 inh: inactive; KCNK3 inh: inactive; KCNQ1 act: inactive

What do the screens show for `CCCCCCCCNS(=O)(=O)CCNCc1ccco1`?
KCNK3 inh: inactive

How did COC(=O)Cc1csc(Nc2ccccc2)n1 do in these assays?
hERG protect: inactive; KCNK9 block: inactive; KCNQ1 inh: inactive; Kir21 inh: inactive; KCNK3 inh: inactive; KCNQ1 act: inactive

What do the screens show for `Nc1nc(-c2c(Cl)cccc2Cl)no1`?
hERG protect: 5.7; KCNK9 block: inactive; KCNQ1 inh: inactive; Kir21 inh: inactive; KCNK3 inh: inactive; KCNQ1 act: inactive

Results for CC(C)N(C(=S)NC1CCCCC1)c1ccccc1 ?
hERG protect: inactive; KCNK9 block: inactive; KCNQ1 inh: inactive; Kir21 inh: inactive; KCNQ1 act: inactive

Results for CCc1cccc(CC)c1C(O)c1cccnc1 (stereo unspecified) ?
hERG protect: inactive; KCNK9 block: inactive; KCNQ1 inh: inactive; Kir21 inh: -4.62; KCNK3 inh: inactive; KCNQ1 act: inactive

Results for COc1cccc(CC(=O)Nc2nc(-c3cc(OC)ccc3OC)cs2)c1 ?
hERG protect: inactive; KCNK9 block: inactive; KCNQ1 inh: inactive; Kir21 inh: inactive; KCNK3 inh: inactive; KCNQ1 act: inactive

Results for Cc1ccc(-c2csc(=Nc3cccnc3)n2CCCN2CCCC2=O)cc1C ?
hERG protect: inactive; KCNK9 block: inactive; KCNQ1 inh: inactive; Kir21 inh: inactive; KCNK3 inh: inactive; KCNQ1 act: inactive

What do the screens show for `O=C(O)c1cc(Cl)c2ccccc2c1O`?
hERG protect: inactive; KCNK9 block: inactive; KCNQ1 inh: 6; Kir21 inh: inactive; KCNK3 inh: inactive; KCNQ1 act: inactive

Results for Cc1c(C(=O)Nc2cccc([N+](=O)[O-])c2)cnn1-c1ccccc1 ?
hERG protect: 7.0; KCNK9 block: inactive; KCNQ1 inh: inactive; Kir21 inh: inactive; KCNK3 inh: inactive; KCNQ1 act: inactive

Results for CCOc1ccc(CN2CCNC(=O)C2CC(=O)NC2CCOCC2)cc1 (stereo unspecified) ?
hERG protect: inactive; KCNK9 block: inactive; KCNQ1 inh: inactive; Kir21 inh: inactive; KCNK3 inh: inactive; KCNQ1 act: inactive

What do the screens show for `CCOc1ccc(N2C(=O)C3=C(C(c4ccc(Cl)cc4)=NCCN3)C2c2cccnc2)cc1` (stereo unspecified)?
hERG protect: inactive; KCNK9 block: inactive; KCNQ1 inh: inactive; Kir21 inh: inactive; KCNK3 inh: inactive; KCNQ1 act: inactive

How did CC(Oc1ccc(Cl)cc1Cl)C(=O)Nc1ccncc1 (stereo unspecified) do in these assays?
hERG protect: inactive; KCNK9 block: inactive; KCNQ1 inh: inactive; Kir21 inh: inactive; KCNK3 inh: inactive; KCNQ1 act: inactive

What do the screens show for `Oc1c(N=NC(=S)Nc2ccccc2F)c2ccccc2n1Cc1cccc(Cl)c1`?
hERG protect: 16; KCNK9 block: inactive; KCNQ1 inh: inactive; Kir21 inh: inactive; KCNK3 inh: inactive; KCNQ1 act: inactive

Results for O=c1c(-c2ccccc2)[n+]([O-])c2ccccc2n1O ?
hERG protect: 13; KCNK9 block: inactive; KCNQ1 inh: inactive; Kir21 inh: inactive; KCNK3 inh: inactive; KCNQ1 act: inactive

How did COc1ccc(CCNC(=O)COC(=O)CNS(=O)(=O)c2ccc(SC)c([N+](=O)[O-])c2)cc1 do in these assays?
KCNK3 inh: inactive

How did CCCc1cc(=O)[nH]c(SCC(=O)Nc2ccc(Cl)c(S(=O)(=O)N3CCOCC3)c2)n1 do in these assays?
KCNK3 inh: inactive

What do the screens show for `COC(=O)c1sccc1NC(=S)NCc1ccc(Cl)cc1`?
hERG protect: 14; KCNK9 block: inactive; KCNQ1 inh: inactive; Kir21 inh: inactive; KCNK3 inh: inactive; KCNQ1 act: inactive

What do the screens show for `O=C(O)c1cccc(NS(=O)(=O)c2ccc(C3CCCCC3)cc2)c1`?
hERG protect: inactive; KCNK9 block: inactive; KCNQ1 inh: inactive; Kir21 inh: inactive; KCNK3 inh: inactive; KCNQ1 act: inactive

How did O=C(CCc1nc2ccccc2c(=O)[nH]1)N1CCN(S(=O)(=O)c2cccc(F)c2)CC1 do in these assays?
hERG protect: inactive; KCNK9 block: inactive; KCNQ1 inh: inactive; Kir21 inh: inactive; KCNK3 inh: inactive; KCNQ1 act: inactive

Results for O=C(NC(=S)N1CCCc2ccccc21)c1ccc(Br)cc1 ?
hERG protect: 43; KCNK9 block: inactive; KCNQ1 inh: inactive; Kir21 inh: inactive; KCNK3 inh: inactive; KCNQ1 act: 16

How did CCSc1nnc([C@H](Cc2ccccc2)NC(=O)OC(C)(C)C)o1 do in these assays?
hERG protect: inactive; KCNK9 block: inactive; KCNQ1 inh: inactive; Kir21 inh: inactive; KCNK3 inh: inactive; KCNQ1 act: inactive

What do the screens show for `S=c1nc(-c2ccc(Br)cc2)oc2c1CCCC2`?
hERG protect: 14; KCNK9 block: inactive; KCNQ1 inh: inactive; Kir21 inh: inactive; KCNK3 inh: inactive; KCNQ1 act: inactive

Results for Oc1ccc(N=Nc2ccc3c(c2)OCO3)c2ccccc12 ?
hERG protect: inactive; KCNK9 block: inactive; KCNQ1 inh: inactive; Kir21 inh: inactive; KCNQ1 act: 9

Results for COCCN1CC(C(=O)N2CCC(Oc3ccccc3OC)CC2)CCC1=O (stereo unspecified) ?
hERG protect: inactive; KCNK9 block: inactive; KCNQ1 inh: inactive; Kir21 inh: inactive; KCNK3 inh: inactive; KCNQ1 act: inactive

Results for CCOC(=O)/C(=C\Nc1ccccc1C(F)(F)F)Sc1ncc(C(F)(F)F)cc1Cl ?
hERG protect: inactive; KCNK9 block: inactive; KCNQ1 inh: 7; Kir21 inh: inactive; KCNK3 inh: inactive; KCNQ1 act: inactive

What do the screens show for `CCn1nc(NS(=O)(=O)c2ccccc2[N+](=O)[O-])c2cc3ccc(C)cc3nc21`?
hERG protect: inactive; KCNK9 block: inactive; KCNQ1 inh: inactive; Kir21 inh: inactive; KCNK3 inh: inactive; KCNQ1 act: inactive

Results for Nc1nc2c(s1)CCCCCCCCCC2 ?
hERG protect: inactive; KCNK9 block: inactive; KCNQ1 inh: inactive; Kir21 inh: -7.4; KCNK3 inh: inactive; KCNQ1 act: inactive
